Laboratory results published in ChEMBL document CHEMBL4665798, “Novel Human Urate Transporter 1 Inhibitors as Hypouricemic Drug Candidates with Favorable Druggability” (J Med Chem, 2020).
pIC50: −log10 of the molar value.

How the values were obtained:
[1] = Tmax in Sprague-Dawley rat at 10 mg/kg, po by LC-MS analysis; format: ADME, organism-based; conditions: in vivo
How it was run: (§1)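 Male Sprague-Dawley rats, two groups, dosed iv or orally; compound in PEG 400/normal saline (70/30, V/V). Oral blood from sinus jugularis at 5 min to 24 h, plasma by centrifugation at 2200 g, stored -20 °C. Plasma with internal standard precipitated by methanol, quantified by LC-MS against spiked blank-plasma standard curves. Mean ± SD, n = 5.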

[2] = Half-life in Sprague-Dawley rat at 10 mg/kg, po by LC-MS analysis; format: ADME, organism-based; conditions: in vivo; how it was run: as §1
[3] = Oral bioavailability in Sprague-Dawley rat at 10 mg/kg by LC-MS analysis; format: ADME, organism-based; conditions: in vivo; how it was run: as §1
[4] = AUC (0 to infinity) in Sprague-Dawley rat at 10 mg/kg, po by LC-MS analysis; format: ADME, organism-based; parameters: time infinity, route oral, dose 10 mg/kg; conditions: in vivo; how it was run: as §1
[5] = Tmax in male Kunming mouse at 50 mg/kg, po by LC-MS/MS analysis; format: ADME, organism-based; conditions: in vivo
How it was run: (§2)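 Male Kunming mice, ten in total, split into five groups; single oral dose in PEG 400/normal saline (70/30, v/v). Blood taken from submandibular or saphenous vein into K2EDTA tubes at 0.25, 0.5, 1, 2, 4, 8, 24, 48, 72 h. Plasma spun at about 4 °C and kept at -70 °C. Acetonitrile precipitation with dexamethasone internal standard, then LC-MS/MS against plasma standard curves.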

[6] = AUC (0 to t) in male Kunming mouse at 500 mg/kg, po by LC-MS/MS analysis; format: ADME, organism-based; parameters: dose 500 mg/kg; conditions: in vivo
How it was run: (§3)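 Male Kunming mice given oral compound in PEG 400/normal saline (70/30, V/V). Blood from submandibular or saphenous vein into K2EDTA tubes at 0.25 to 72 h. Plasma spun at 3200g near 4 °C, kept -70 °C, precipitated with acetonitrile plus dexamethasone internal standard. Quantified by LC-MS/MS against spiked blank-plasma standard curves.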

[7] = Tmax in Sprague-Dawley rat at 20 mg/kg, po by LC-MS analysis; format: ADME, organism-based; conditions: in vivo
[8] = biological target: Voltage-gated inwardly rectifying potassium channel KCNH2 (Homo sapiens, UniProt Q12809); assay: Inhibition of human ERG expressed in HEK293 cells at -80 mV holding potential by whole cell voltage patch clamp assay; format: cell-based
How it was run: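 Manual patch clamp on HEK293 cells stably expressing hERG, cultured at least 24 h at 37 °C, 5% CO2. Pipettes 3–5 MΩ. Current stabilized 3 min with vehicle before compound. Compound kept on until peak tail current stable (<5% change) for ~5 sweeps. Cisapride monohydrate used as reference.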

[9] = AUC (0 to infinity) in male Kunming mouse at 500 mg/kg, po by LC-MS/MS analysis; format: ADME, organism-based; parameters: time infinity, route oral, dose 500 mg/kg; conditions: in vivo; how it was run: as §3
[10] = Half-life in male Kunming mouse at 2 mg/kg, po by LC-MS/MS analysis; format: ADME, organism-based; conditions: in vivo; how it was run: as §2
[11] = Half-life in Sprague-Dawley rat at 20 mg/kg, po by LC-MS analysis; format: ADME, organism-based; conditions: in vivo
[12] = MRT (0 to infinity) in Sprague-Dawley rat at 20 mg/kg, po by LC-MS analysis; format: ADME, organism-based; conditions: in vivo
[13] = Cmax in male Kunming mouse at 2 mg/kg, po by LC-MS/MS analysis; format: ADME, organism-based; parameters: route oral, dose 2 mg/kg; conditions: in vivo; how it was run: as §2
[14] = Half-life in male Kunming mouse at 50 mg/kg, po by LC-MS/MS analysis; format: ADME, organism-based; conditions: in vivo; how it was run: as §2
[15] = AUC (0 to infinity) in male Kunming mouse at 2 mg/kg, po by LC-MS/MS analysis; format: ADME, organism-based; parameters: time infinity, route oral, dose 2 mg/kg; conditions: in vivo; how it was run: as §2
[16] = organism: Rattus norvegicus; assay: Hypouricemic activity in rat model of xanthine/potassium oxonate-induced acute hyperuricemia assessed as decrease in serum uric acid level relative to control; format: functional; parameters: scale not given: the % may be the effect or the level left
[17] = Oral bioavailability in Sprague-Dawley rat at 20 mg/kg by LC-MS analysis; format: ADME, organism-based; conditions: in vivo

Sequence of Voltage-gated inwardly rectifying potassium channel KCNH2 (Q12809 whole entry): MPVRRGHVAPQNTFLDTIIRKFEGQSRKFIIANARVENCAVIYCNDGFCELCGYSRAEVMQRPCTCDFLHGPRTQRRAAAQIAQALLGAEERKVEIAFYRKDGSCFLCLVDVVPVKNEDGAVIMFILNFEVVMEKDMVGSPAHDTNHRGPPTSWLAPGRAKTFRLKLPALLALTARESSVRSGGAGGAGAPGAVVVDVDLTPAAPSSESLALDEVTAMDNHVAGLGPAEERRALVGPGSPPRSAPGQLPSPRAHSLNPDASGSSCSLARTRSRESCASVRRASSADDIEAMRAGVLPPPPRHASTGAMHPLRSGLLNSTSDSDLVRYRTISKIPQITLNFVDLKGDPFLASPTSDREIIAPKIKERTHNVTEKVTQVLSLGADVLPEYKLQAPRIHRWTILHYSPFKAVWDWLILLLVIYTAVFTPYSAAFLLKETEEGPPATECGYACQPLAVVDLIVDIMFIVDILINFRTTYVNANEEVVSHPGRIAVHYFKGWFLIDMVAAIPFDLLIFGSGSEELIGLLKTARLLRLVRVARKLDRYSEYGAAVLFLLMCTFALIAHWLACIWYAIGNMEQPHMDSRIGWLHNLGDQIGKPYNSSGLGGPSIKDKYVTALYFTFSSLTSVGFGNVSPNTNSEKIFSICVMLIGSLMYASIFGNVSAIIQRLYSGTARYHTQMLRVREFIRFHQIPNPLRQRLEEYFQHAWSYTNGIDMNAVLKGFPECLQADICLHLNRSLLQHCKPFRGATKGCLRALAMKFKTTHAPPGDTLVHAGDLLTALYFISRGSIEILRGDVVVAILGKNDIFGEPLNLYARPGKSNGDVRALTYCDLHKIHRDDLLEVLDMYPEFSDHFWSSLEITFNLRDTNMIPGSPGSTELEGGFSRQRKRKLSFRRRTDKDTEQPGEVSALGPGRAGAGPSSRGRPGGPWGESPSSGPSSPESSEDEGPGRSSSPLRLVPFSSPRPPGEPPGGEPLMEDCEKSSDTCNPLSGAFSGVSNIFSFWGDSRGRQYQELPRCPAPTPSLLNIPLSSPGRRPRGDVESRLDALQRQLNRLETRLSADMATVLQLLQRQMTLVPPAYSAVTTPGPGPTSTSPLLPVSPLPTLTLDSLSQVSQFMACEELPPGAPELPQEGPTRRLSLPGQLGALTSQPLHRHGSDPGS

Row | SMILES | Tmax [1] | half-life [2] | bioavailability [3] | AUC(0-inf) [4] | Tmax [5] | AUC(0-t) [6] | Tmax [7] | pIC50 [8] | AUC(0-inf) [9] | half-life [10] | half-life [11] | MRT inf [12] | Cmax [13] | half-life [14] | AUC(0-inf) [15] | Activity [16] | bioavailability [17]
1 | O=C(CSc1nnc(Br)n1-c1ccc(C2CC2)c2ccccc12)NS(=O)(=O)c1ccc(Br)cc1 | 1.8 h | 3.4 h | 63.4% | 19.6 µg·h/mL | – | – | – | – | – | – | – | – | – | – | – | – | –
2 | CC(Sc1nc2ncccc2n1-c1ccc(C2CC2)c2ccccc12)C(=O)O (racemic) | – | – | – | – | 1.67 h | 2960 µg·h/mL | 2 h | < 4.52 | 2960 µg·h/mL | 4.24 h | 3.4 h | 5.3 h | 2.08 µg/mL | 7.06 h | 13 µg·h/mL | 83.96% | 76.3%
